Type in all cases: functional
Experiment [1] concerns Rattus norvegicus. The experiment can be described thus: Percent change in triglycerides in hypercholesterolemic rats at a dose of 100 mg/kg/day for 8 days.
The subject of experiment [2] is Rattus norvegicus. As to the kind of experiment: Percent change in very low-density lipoprotein cholesterol following oral administration of compound in normal chow-fed rats at 100 mg/kg/day for 4 days. A digest of the protocol:
(§1)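 Chow-fed male Sprague–Dawley CD rats, 60–80 g, gavaged 100 mg/kg/day for 4 days in 1.3% Tween 80/0.25% CMC. Fasted overnight, bled 24 h after the last dose. Total cholesterol and glycerol-blanked triglycerides read enzymatically; lipoproteins by FPLC with cholesterol per fraction. % change versus control; six per group, p < 0.05.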

For experiment [3], the system named is Rattus norvegicus. As to the kind of experiment: Percent change in total plasma cholesterol following oral administration of compound in normal chow-fed rats at 100 mg/kg/day for 4 days. A digest of the protocol: as §1
The subject of experiment [4] is Rattus norvegicus. The experiment can be described thus: Percent change in triglycerides following oral administration of compound in normal chow-fed rats at 100 mg/kg/day for 4 days. An outline of the steps:
as §1

Experiment [5] has as its system Rattus norvegicus. The experiment can be described thus: Percent change in low-density lipoprotein cholesterol following oral administration of compound in normal chow-fed rats at 100 mg/kg/day for 4 days. An outline of the steps:
as §1

The test system of experiment [6] is Rattus norvegicus. The experiment can be described thus: Percent change in total plasma cholesterol in hypercholesterolemic rats dosed at 100 mg/kg/day for 8 days.
Experiment [7] has as its system Rattus norvegicus. The experiment can be described thus: Percent change in high-density lipoprotein cholesterol following oral administration of compound in normal chow-fed rats at 100 mg/kg/day for 4 days. A digest of the protocol:
as §1

Experiment [8] has as its system Rattus norvegicus. The experiment can be described thus: Percent change in high-density lipoprotein cholesterol in hypercholesterolemic rats dosed at 100 mg/kg/day for 8 days.

With `CCN1CC(=O)N(c2ccc(OC(F)(F)F)cc2)C1=S`, the Change was -72% in the experiment with Rattus norvegicus [1]; 543.5% in the experiment with Rattus norvegicus [2]; 197.6% with Rattus norvegicus [3]; 2.8% in the experiment on Rattus norvegicus [4]; 127.5% with Rattus norvegicus [5]; -1% in the experiment on Rattus norvegicus [6]. Moreover, the Change in the experiment with Rattus norvegicus [7] amounted to 71.4%; with Rattus norvegicus [8], 265%.

With `CN1OCC(=O)N(c2ccc(C(C)(C)C)cc2)C1=S`, the Change in the experiment on Rattus norvegicus [1] is given as -51%; in the experiment on Rattus norvegicus [2], 176.5%; in the experiment with Rattus norvegicus [3], 62%; in the experiment on Rattus norvegicus [4] it was -24.6%; in the experiment on Rattus norvegicus [5] it was 2.6%; with Rattus norvegicus [6] it was 2%. Further, the Change with Rattus norvegicus [7] stood at 61.6%; in the experiment on Rattus norvegicus [8], 170%.

With `Cc1ccc(Cl)cc1N1C(=O)C(C)N(C)C1=S` (centres undefined), the Change was -58% with Rattus norvegicus [1]; 134.7% in the experiment with Rattus norvegicus [2]; 276.5% in the experiment with Rattus norvegicus [3]; 207.2% with Rattus norvegicus [4]; 800% with Rattus norvegicus [5]; -8% with Rattus norvegicus [6]. Moreover, the Change was found to be 67.9% with Rattus norvegicus [7] and 220% in the experiment on Rattus norvegicus [8].

Take `Cc1cccc(Cl)c1N1C(=O)CN(C)C1=S`: the Change in the experiment with Rattus norvegicus [1] is on record as -56%; with Rattus norvegicus [2], 89.4%; in the experiment with Rattus norvegicus [3], 71.2%; in the experiment with Rattus norvegicus [4] it was -37.9%; with Rattus norvegicus [5], 0%; in the experiment on Rattus norvegicus [6], 17%. The Change with Rattus norvegicus [7] came out at 75.7%; in the experiment with Rattus norvegicus [8], 84%.

On to `CC(C)c1ccccc1N1C(=O)CON(C)C1=S`, for which the Change in the experiment on Rattus norvegicus [1] is reported as -16%; with Rattus norvegicus [2] it was -8.3%; in the experiment on Rattus norvegicus [3], 92.4%; in the experiment with Rattus norvegicus [4], -52.7%; with Rattus norvegicus [5], 32.1%; in the experiment on Rattus norvegicus [6], 0%. Also, the Change in the experiment with Rattus norvegicus [7] stood at 98.2%; in the experiment on Rattus norvegicus [8], 95%.

As for `CCN1CCC(=O)N(c2ccccc2C(C)C)C1=S`, the Change with Rattus norvegicus [1] is -31%; in the experiment on Rattus norvegicus [2], 35.2%; in the experiment with Rattus norvegicus [3], 59.2%; in the experiment with Rattus norvegicus [4], -12.4%; with Rattus norvegicus [5] it was 9.8%; in the experiment with Rattus norvegicus [6], 44%. The Change in the experiment on Rattus norvegicus [7] is given as 67.8%; in the experiment with Rattus norvegicus [8], 108%.

As for `Cc1ccc(Cl)cc1N1C(=O)CON(C)C1=S`, the Change with Rattus norvegicus [1] was -10%; in the experiment on Rattus norvegicus [2] it was 23.1%; with Rattus norvegicus [3] it was 85.7%; with Rattus norvegicus [4] it was -26.2%; with Rattus norvegicus [5] it was 29.9%; with Rattus norvegicus [6], 5.7%. Further, the Change in the experiment with Rattus norvegicus [7] is reported as 83.5%; with Rattus norvegicus [8], 236%.

`CCN1C(=O)C(=O)N(c2c(C)cccc2C)C1=S`: the Change is -48% with Rattus norvegicus [1]; 409.7% in the experiment on Rattus norvegicus [2]; 138.2% with Rattus norvegicus [3]; -32.8% with Rattus norvegicus [4]; 73.2% in the experiment on Rattus norvegicus [5]; -21% in the experiment on Rattus norvegicus [6]. Moreover, the values for the Change in the experiment with Rattus norvegicus [7] and with Rattus norvegicus [8] were 114.4% and 186%, respectively.

On to `CN1CC(=O)N(c2ccc3c(c2)CCC3)C1=S`, for which the Change in the experiment on Rattus norvegicus [1] is -26%; in the experiment with Rattus norvegicus [2], 26.3%; with Rattus norvegicus [3], 26%; with Rattus norvegicus [4], -0.9%; in the experiment on Rattus norvegicus [5] it was -40.3%; in the experiment with Rattus norvegicus [6], -3%. Moreover, the values for the Change in the experiment on Rattus norvegicus [7] and with Rattus norvegicus [8] were 46% and 112%, respectively.

As to `CCN1CC(=O)N(c2ccccc2C)C1=S`, the Change in the experiment with Rattus norvegicus [1] was 38%; in the experiment with Rattus norvegicus [2] it was 0%; in the experiment on Rattus norvegicus [3], 52.1%; in the experiment on Rattus norvegicus [4] it was -25%; in the experiment on Rattus norvegicus [5], 18.7%; with Rattus norvegicus [6] it was 76.5%. The Change is 54.3% with Rattus norvegicus [7] and 164% in the experiment with Rattus norvegicus [8].

As for `CN1OCC(=O)N(c2cccc3c2CCC3)C1=S`, the Change is recorded as -26% with Rattus norvegicus [1]; 68% in the experiment with Rattus norvegicus [2]; 78.5% in the experiment on Rattus norvegicus [3]; -31.2% in the experiment on Rattus norvegicus [4]; 42.3% in the experiment with Rattus norvegicus [5]; -2% with Rattus norvegicus [6]. Also, the Change in the experiment with Rattus norvegicus [7] was determined as 81.8%; in the experiment with Rattus norvegicus [8], 192%.

Turning to `CN1CC(=O)N(c2c(Cl)cccc2Cl)C1=S`, the Change in the experiment on Rattus norvegicus [1] was -43%; with Rattus norvegicus [2] it was -3.3%; in the experiment with Rattus norvegicus [3], 83.9%; in the experiment on Rattus norvegicus [4] it was -33.3%; in the experiment on Rattus norvegicus [5], 39.6%; with Rattus norvegicus [6], 4.6%. For the same compound, the Change with Rattus norvegicus [7] came to 109.3%; with Rattus norvegicus [8], 92%.

As for `CCc1cccc(C(C)C)c1N1C(=O)CN(CC)C1=S`, the Change is listed as 5% with Rattus norvegicus [1]; -50% in the experiment on Rattus norvegicus [2]; 30.9% with Rattus norvegicus [3]; -12.2% with Rattus norvegicus [4]; -22.3% in the experiment on Rattus norvegicus [5]; -62% in the experiment on Rattus norvegicus [6]. The results for the Change in the experiment on Rattus norvegicus [7] and in the experiment on Rattus norvegicus [8] were 48.7% and 54%, respectively.

As to `C=CCN1CC(=O)N(c2c(C)cccc2C)C1=S`, the Change in the experiment with Rattus norvegicus [1] is reported as -45%; with Rattus norvegicus [2] it was -45.8%; in the experiment on Rattus norvegicus [3] it was 86%; in the experiment on Rattus norvegicus [4], -29.9%; in the experiment with Rattus norvegicus [5], -18.8%; with Rattus norvegicus [6], -5%. Moreover, the Change in the experiment on Rattus norvegicus [7] is 120.4%; in the experiment with Rattus norvegicus [8] it was 177%.

In the case of `CCc1cccc(C)c1N1C(=O)CN(CC)C1=S`, the Change is -10% in the experiment on Rattus norvegicus [1]; -29.2% in the experiment with Rattus norvegicus [2]; 52.8% in the experiment on Rattus norvegicus [3]; -8.2% in the experiment on Rattus norvegicus [4]; -6.5% in the experiment on Rattus norvegicus [5]; -19% in the experiment on Rattus norvegicus [6]. The Change in the experiment with Rattus norvegicus [7] stood at 61.9%; with Rattus norvegicus [8], 112%.

With `CN1OCC(=O)N(C(c2ccccc2)c2ccccc2)C1=S`, the Change is 9% in the experiment with Rattus norvegicus [1]; -29.3% in the experiment on Rattus norvegicus [2]; 17.6% in the experiment on Rattus norvegicus [3]; -44.1% in the experiment on Rattus norvegicus [4]; 43.8% with Rattus norvegicus [5]; 22% in the experiment on Rattus norvegicus [6]. Also, the Change with Rattus norvegicus [7] came out at 33.7%; in the experiment on Rattus norvegicus [8], 60%.

Take `Cc1cc(Cl)ccc1N1C(=O)CON(C)C1=S`: the Change is -38% with Rattus norvegicus [1]; 114.7% in the experiment with Rattus norvegicus [2]; 51.4% in the experiment on Rattus norvegicus [3]; -4.3% with Rattus norvegicus [4]; 20.8% in the experiment on Rattus norvegicus [5]; 4% in the experiment on Rattus norvegicus [6]. Besides, the Change in the experiment with Rattus norvegicus [7] worked out at 53.4%; in the experiment on Rattus norvegicus [8], 221%.

For `CCN1CCC(=O)N(c2c(C)cccc2Cl)C1=S`, the Change with Rattus norvegicus [1] is -16%; in the experiment on Rattus norvegicus [2], -5.3%; with Rattus norvegicus [3], 45.4%; with Rattus norvegicus [4], -35.7%; in the experiment with Rattus norvegicus [5], -1.1%; with Rattus norvegicus [6] it was 23%. Besides, the Change came to 45.5% in the experiment on Rattus norvegicus [7] and 199% with Rattus norvegicus [8].

Take `CCN1CC(=O)N(c2c(C)cccc2C)C1=S`: the Change is -23% in the experiment with Rattus norvegicus [1]; 13% in the experiment on Rattus norvegicus [2]; 106.7% in the experiment with Rattus norvegicus [3]; -12.8% with Rattus norvegicus [4]; 43.8% in the experiment with Rattus norvegicus [5]; -28% in the experiment with Rattus norvegicus [6]. Also, the Change came out at 93.6% in the experiment with Rattus norvegicus [7] and 181% in the experiment on Rattus norvegicus [8].

As for `CCN1C(=S)N(CC(C)C)C(=O)C1c1ccccc1` (centres undefined), the Change was 92% in the experiment on Rattus norvegicus [1]; 33.3% in the experiment on Rattus norvegicus [2]; -8.4% with Rattus norvegicus [3]; -1.6% in the experiment with Rattus norvegicus [4]; -9.3% in the experiment with Rattus norvegicus [5]; 7% in the experiment on Rattus norvegicus [6]. Also, the Change is -3.1% in the experiment with Rattus norvegicus [7] and 156% with Rattus norvegicus [8].

Regarding `CCN1CC(=O)N(c2ccccc2C(F)(F)F)C1=S`, the Change with Rattus norvegicus [1] is 35%; in the experiment on Rattus norvegicus [2] it was 52.6%; in the experiment on Rattus norvegicus [3] it was 67.2%; in the experiment on Rattus norvegicus [4], -6.3%; in the experiment with Rattus norvegicus [5] it was -13.3%; in the experiment with Rattus norvegicus [6] it was 18%. In addition, the Change is listed as 103.5% in the experiment with Rattus norvegicus [7] and 116% in the experiment on Rattus norvegicus [8].

For the compound `CCN1CC(=O)N(c2cc(C)ccc2C)C1=S`, the Change in the experiment on Rattus norvegicus [1] is reported as -6%; with Rattus norvegicus [2], 31.3%; with Rattus norvegicus [3] it was 26.4%; in the experiment on Rattus norvegicus [4], -2.5%; in the experiment on Rattus norvegicus [5], -8.3%; with Rattus norvegicus [6], 49%. Further, the Change with Rattus norvegicus [7] is listed as 31.9%; in the experiment on Rattus norvegicus [8], 124%.

In the case of `CN1OCC(=O)N(c2ccc(Oc3ccccc3)cc2)C1=S`, the Change in the experiment on Rattus norvegicus [1] is reported as -43%; in the experiment with Rattus norvegicus [2], -9.1%; in the experiment on Rattus norvegicus [3], -13%; in the experiment with Rattus norvegicus [4] it was -20.5%; in the experiment on Rattus norvegicus [5], -20.5%; in the experiment on Rattus norvegicus [6], -25%. Besides, the Change came to 0% in the experiment with Rattus norvegicus [7] and 102% in the experiment on Rattus norvegicus [8].
